From ChEMBL document CHEMBL1124885, “Resolution, absolute stereochemistry, and enantioselectivity of 2-methyl-4-phenyl-1,2,3,4-tetrahydroisoquinolin-4-ol” (1990)

How the values were obtained:
[1] = Activity ratio, difference between the pD2 values for NE obtained in the absence and presence at 3 x 10 E -6 M; format: functional
How it was run: (§1)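 Isolated rat anococcygeus muscle. Concentration-response curves to norepinephrine (NE) were run with and without the test compound, and potentiation was judged from the shift at low NE concentrations. pD2 is the negative log of the molar NE concentration giving 50% of maximal response. Activity ratio is the antilog of the pD2 difference with versus without compound, with no compound set at 1.0. n is the number of experiments.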

[2] = Activity ratio, difference between the pD2 values for NE obtained in the absence and presence at 10e-7 M; format: functional; how it was run: as §1
[3] = Activity ratio, difference between the pD2 values for NE obtained in the absence and presence at 3 x 10e-7 M; format: functional; how it was run: as §1
Rattus norvegicus [4] = species on record: Rattus norvegicus; test: Tested for potentiating activity on the responses of rat anococcygeus muscle to norepinephrine (NE)at a concentration of 0 (absence of potentiating compound); format: functional, Muscle tissue; how it was run: as §1
[5] = Activity ratio, difference between the pD2 values for NE obtained in the absence and presence at 10e-6 M; format: functional; how it was run: as §1
Rattus norvegicus [6] = species on record: Rattus norvegicus; test: Tested for potentiating activity on the responses of rat anococcygeus muscle to norepinephrine (NE)at a concentration of 3 x 10e -7 M; format: functional, Muscle tissue; how it was run: as §1
Rattus norvegicus [7] = species on record: Rattus norvegicus; test: Tested for potentiating activity on the responses of rat anococcygeus muscle to norepinephrine (NE)at a concentration of 10e-6 M; format: functional, Muscle tissue; how it was run: as §1
Rattus norvegicus [8] = species on record: Rattus norvegicus; test: Tested for potentiating activity on the responses of rat anococcygeus muscle to norepinephrine (NE)at a concentration of 3 x 10e-6 M; format: functional, Muscle tissue; how it was run: as §1
Rattus norvegicus [9] = species on record: Rattus norvegicus; test: Tested for potentiating activity on the responses of rat anococcygeus muscle to norepinephrine (NE)at a concentration of 10e-7 M; format: functional, Muscle tissue; how it was run: as §1
[10] = Activity ratio, difference between the pD2 values for NE obtained in the absence and presence at 0 (absence of potentiating compound); format: functional; how it was run: as §1
[11] = Activity ratio, difference between the pD2 values for NE obtained in the absence and presence at 3 x 10 E -7 M; format: functional; how it was run: as §1
Rattus norvegicus [12] = species on record: Rattus norvegicus; test: Tested for potentiating activity on the responses of rat anococcygeus muscle to norepinephrine (NE)at a concentration of 10 E -6 M; format: functional, Muscle tissue; how it was run: as §1
Rattus norvegicus [13] = species on record: Rattus norvegicus; test: Tested for potentiating activity on the responses of rat anococcygeus muscle to norepinephrine (NE)at a concentration of 3 x 10 E -7 M; format: functional, Muscle tissue; how it was run: as §1
[14] = Activity ratio, difference between the pD2 values for NE obtained in the absence and presence at 10 E -6 M; format: functional; how it was run: as §1
Rattus norvegicus [15] = species on record: Rattus norvegicus; test: Tested for potentiating activity on the responses of rat anococcygeus muscle to norepinephrine (NE)at a concentration of 3 x 10 E -6 M; format: functional, Muscle tissue; how it was run: as §1
[16] = Activity ratio, difference between the pD2 values for NE obtained in the absence and presence at 10 E -7 M; format: functional; how it was run: as §1
Rattus norvegicus [17] = species on record: Rattus norvegicus; test: Tested for potentiating activity on the responses of rat anococcygeus muscle to norepinephrine (NE)at a concentration of 10 E -7 M; format: functional, Muscle tissue; how it was run: as §1

Structure (SMILES)	Ratio [1]	Ratio [2]	Ratio [3]	pD2 (Rattus norvegicus [4])	Ratio [5]	pD2 (Rattus norvegicus [6])	pD2 (Rattus norvegicus [7])	pD2 (Rattus norvegicus [8])	pD2 (Rattus norvegicus [9])	Ratio [10]	Ratio [11]	pD2 (Rattus norvegicus [12])	pD2 (Rattus norvegicus [13])	Ratio [14]	pD2 (Rattus norvegicus [15])	Ratio [16]	pD2 (Rattus norvegicus [17])
CN1Cc2ccccc2C(O)(c2ccccc2)C1 (racemic)	17.8	1.5	3	6.25	8.5	6.73	7.18	7.5	6.42	1	–	–	–	–	–	–	–
CN1Cc2ccccc2[C@@](O)(c2ccccc2)C1	1.1	–	–	6.23	–	–	–	–	–	1	1	6.23	6.24	1	6.27	–	–
CN1Cc2ccccc2[C@](O)(c2ccccc2)C1	21.4	–	–	6.23	–	–	–	–	–	1	6	7.28	7.01	11.2	7.56	2.3	6.6
